GPR7 antagonist: human neuropeptides B/W receptor 1 antagonism | inhibition, % at 4.4 µM | GPR7-expressing cells, fluorescence antagonist assay | hit rate 1.1% among 290,000 | AID 1861; in the data active = inhibition above about 16%, passing the limit was not always enough;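 also: cells stimulated with the agonist NPW; 0% = agonist with vehicle and 100% = vehicle without agonist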
OX1R antag-1: antagonists of human orexin 1 receptor; O43613; hit rate 0.43% among 330,000; inhibition, % at 5 µM; CHO/OX1R cells, Fluo-8 calcium fluorescence, orexin A; AID 434989;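 active = inhibition above its plate's threshold, mean inhibition of all tested compounds on the plate plus 3 SD, cut at about 37% in these data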;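 also: 0% = orexin A challenge wells and 100% = SB-334867-A antagonist wells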
CHO parental Ca: counter-screen for OX1R antagonists: effect in parental CHO cells; parental CHO-K1, ATP-induced calcium, Fluo-8 fluorescence; inhibition, % at 5.6 µM; hit rate 0.63% among 330,000; AID 463079;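 active = inhibition above that plate's mean sample inhibition plus 3 SD, cut at about 26% in these data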;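 also: 0% = ATP-challenged DMSO wells and 100% = DMSO wells without ATP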
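Material: parental CHO cells / Compound: single nominal dose of 5.6 µM per compound / Signal: Fluo-8 fluorescence / Replicates: singlicate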
GalR3 antag: antagonists of human GalR3; O60755; inhibition, % at 3 µM; HEK293 GalR3-CNG cAMP membrane potential fluorescence; galR3 body fused to GalR1 C-terminus; hit rate 0.44% among 360,000; AID 651719;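 active = inhibition above the screen-wide average plus 3 SD, cut at about 13% in these data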;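 also: forskolin and galanin both at EC90 stimulate the cells; cAMP rise reported by CNG channel membrane potential dye signal; 0% = forskolin plus galanin with DMSO and 100% = forskolin alone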
Target sequence (O60755 1-299 limits assumed): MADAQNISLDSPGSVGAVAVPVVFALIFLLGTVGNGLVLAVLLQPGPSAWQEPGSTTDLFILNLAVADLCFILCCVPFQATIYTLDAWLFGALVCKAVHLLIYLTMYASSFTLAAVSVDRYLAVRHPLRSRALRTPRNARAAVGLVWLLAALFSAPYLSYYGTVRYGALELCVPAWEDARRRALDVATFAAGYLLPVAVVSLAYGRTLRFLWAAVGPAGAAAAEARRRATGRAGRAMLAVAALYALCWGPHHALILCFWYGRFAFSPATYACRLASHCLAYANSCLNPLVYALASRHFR
OX1R antag-2: blocks the human orexin 1 receptor; AID 485270; inhibition, % at 6.6 µM; O43613; hit rate 1.8% among 330,000; OX1R-expressing cells, FRET antagonist read-out; in the data active = inhibition mostly above about 38%, no sharp cut-off; inactive = mostly below about 40%;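 also: 0% = agonist challenge alone and 100% = reference antagonist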
GalR3 conf: confirmation of human galanin receptor 3 antagonists | shares compounds with GalR3 antag | HEK293 GalR3 CNG cAMP biosensor, membrane potential fluorescence; galR3 fused to GalR1 carboxy tail; challenged with forskolin and galanin at EC90 | inhibition, % at 3 µM | hit rate 59% among 1,600;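 active = inhibition above the primary screen's cutoff, the mean inhibition of all screened compounds plus 3 SD, cut at about 13% in these data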;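 also: 0% = forskolin plus galanin and 100% = forskolin alone with DMSO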
HEK-CNG parental: parental cell agonism counter-screen for GalR3 antagonists; shares compounds with GalR3 antag; activation, % at 3 µM; HEK293-CNG parental cells, cAMP membrane potential fluorescence; normalised: DMSO wells 0%, forskolin wells 100%; AID 652268; hit rate 10% among 1,600; in the data active = activation above about 1.3%
Active calls of the source: *; / = no result given. Most compounds without a hit are left out; they make up all but 3.1% or so of the library.

SMILES | GPR7 antagonist | OX1R antag-1 | CHO parental Ca | GalR3 antag | OX1R antag-2 | GalR3 conf | HEK-CNG parental
CCCCCCCCCCCCCCCCCCNc1ccn(C2OC(COP(=O)(O)OCC3OC(n4cc(F)c(=O)[nH]c4=O)CC3O)C(O)C2O)c(=O)n1 (centres undefined) | / | / | / | -3 | / | / | /
CCCn1c(N)c(N(CCOC)C(=O)CSCC(=O)Nc2ccc(C)cc2)c(=O)[nH]c1=O | / | -2 | 5 | -3 | 5 | / | /
COC(=O)c1ccc(C2=NOC(C)(c3sc(-c4ccccc4)nc3C)C2)cc1 (centres undefined) | / | -23 | -26 | / | 18 | 32* | 1.5*
CC(C)CNC(=O)c1cccc(NC(=O)C(C)Oc2ccccc2)c1 (centres undefined) | -6 | -7 | -8 | -7 | 35 | / | /
N#Cc1cc(-c2ccccc2)oc1NC(=O)c1ccco1 | 0 | -26 | -9 | 29* | 20 | 16* | 0
CC(=O)OC[C@]12CC[C@H]3[C@@](C)(CC[C@H]4C(C)(C)CCC[C@]34C)[C@@H]1CC(C1=CC(=O)OC1O)O2 (some centres undefined) | / | / | / | 30* | / | 44* | 1.8*
CCc1ccc(-c2cc(C)no2)cc1S(=O)(=O)N1CCOc2ccc(C)cc21 | -10 | -3 | -9 | 0 | 29 | / | /
COc1ccc(-c2cnc3c(NC=O)cc(-c4cccc(NS(C)(=O)=O)c4)cn23)cc1OC | / | / | / | 59* | / | 43* | 0
Cc1ccc(NC(=O)COc2ccc(N(C)C(=O)C(C)(C)C)cc2)cc1S(=O)(=O)N1CCCCC1 | / | 73* | 78* | 93* | 20 | 105* | -1
N#Cc1cnn(-c2cccc(Cl)c2)c1-n1cccc1 | -12 | -14 | -3 | -2 | 2 | / | /
CSc1ccc(CN2CCN(Cc3ccc([N+](=O)[O-])cc3)CC2)cc1 | 31* | -26 | -5 | 84* | 29 | 104* | 0
COCCn1c(=N)c(C(=O)NCCc2ccccc2)cc2c(=O)n3cccc(C)c3nc21 | -1 | -15 | -24 | 1 | 43 | / | /
CCCCCC(O)C=CC1C(O)CC(O)C1CC=CCCCC(=O)O (centres undefined) | / | / | / | 96* | / | 95* | 0
O=C(OCCN1C(=O)c2cccc3c(N4CCOCC4)ccc(c23)C1=O)c1ccccc1Cl | 0 | 82* | 91* | 15* | 69* | 74* | 2.9*
CC(OC(=O)CN1C(=O)NC2(CCCC2)C1=O)C(=O)Nc1cccc(Cl)c1 (centres undefined) | -8 | -12 | 1 | 0 | 13 | / | /
COc1ccc(NC(=O)COc2nc3ccccc3nc2N2CCOCC2)c(OC)c1 | -5 | -17 | -13 | 14* | 9 | 8 | 0
O=C(NCCc1ccc(Cl)cc1)c1ccc2nc(N3CCOCC3)sc2c1 | 10 | -18 | -6 | 16* | 18 | 19* | 0
CCOC(=O)C1(Cc2ccc(OC)cc2)CCN(C(=O)c2sc(C)nc2C)CC1 | -4 | -11 | -8 | 0 | 19 | / | /
CCN(CC)c1nc(Nc2ccccc2)nc(Oc2ccc(=O)[nH]n2)n1 | -3 | -22 | -29 | -8 | 4 | / | /
Cc1csc(=O)n1CCC(=O)OCC(=O)c1c(N)n(CC(C)C)c(=O)n(C)c1=O | / | -12 | -11 | -3 | 12 | / | /
Cc1ccc(S(=O)(=O)NCCC(=O)OCC(=O)Nc2ccccc2Cl)cc1 | 13 | -24 | -15 | -4 | 10 | / | /
COc1ccc(CCNCCC(c2ccccc2)c2ccccc2)cc1OC | / | / | / | -4 | / | / | /
Cc1cccc(-n2ncc3c2CCCC3NC(=O)C2(C(N)=O)CC2)c1C (centres undefined) | 1 | 12 | 21 | 114* | 10 | 106* | -1
CCOC(=O)C1(Cc2cccc(OC)c2)CCCN(CCO)C1 (centres undefined) | 15 | -20 | -20 | -4 | 12 | / | /

High-throughput results as filed in PubChem.
